Data: ChEMBL document CHEMBL3813675, “Identification of potent and selective retinoic acid receptor gamma (RARγ) antagonists for the treatment of osteoarthritis pain using structure based drug design” (Bioorg Med Chem Lett, 2016)

Assays:
[1] = target: T1, Retinoic acid receptor gamma (Homo sapiens) (UniProt P13631); assay: Antagonist activity at RARgamma-LBD (unknown origin) expressed in HEK-293 cells assessed as inhibition of ATRA induced Gal4/luciferase gene expression after 24 hrs; type: cell-based; conditions: HEK293
T1 sequence (whole entry): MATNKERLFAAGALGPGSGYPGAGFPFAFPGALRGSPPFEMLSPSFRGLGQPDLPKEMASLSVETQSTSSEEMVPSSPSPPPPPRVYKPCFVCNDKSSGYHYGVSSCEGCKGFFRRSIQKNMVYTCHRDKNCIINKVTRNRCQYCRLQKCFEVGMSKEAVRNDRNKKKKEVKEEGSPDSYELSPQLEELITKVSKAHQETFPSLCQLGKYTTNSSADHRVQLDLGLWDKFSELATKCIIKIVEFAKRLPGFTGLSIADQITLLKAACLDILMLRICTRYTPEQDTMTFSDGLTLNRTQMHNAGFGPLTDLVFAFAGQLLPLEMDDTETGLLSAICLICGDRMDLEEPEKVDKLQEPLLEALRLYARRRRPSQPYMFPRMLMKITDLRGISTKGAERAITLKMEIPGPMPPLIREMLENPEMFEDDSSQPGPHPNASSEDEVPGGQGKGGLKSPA

[2] = target: T1, Retinoic acid receptor gamma (Homo sapiens); assay: Antagonist activity at RARgamma-LBD (unknown origin) expressed in HEK-293 cells assessed as inhibition of ATRA induced Gal4/luciferase gene expression after 24 hrs relative to ATRA; type: cell-based; conditions: HEK293
[3] = target: T2, Retinoic acid receptor alpha/Retinoid X receptor alpha (Homo sapiens, UniProt P10276); assay: Displacement of [3H]-TTNPB from RARalpha/RXRalpha (unknown origin) expressed in baculovirus expression system by scintillation proximity assay
T2 sequence (P10276 whole entry): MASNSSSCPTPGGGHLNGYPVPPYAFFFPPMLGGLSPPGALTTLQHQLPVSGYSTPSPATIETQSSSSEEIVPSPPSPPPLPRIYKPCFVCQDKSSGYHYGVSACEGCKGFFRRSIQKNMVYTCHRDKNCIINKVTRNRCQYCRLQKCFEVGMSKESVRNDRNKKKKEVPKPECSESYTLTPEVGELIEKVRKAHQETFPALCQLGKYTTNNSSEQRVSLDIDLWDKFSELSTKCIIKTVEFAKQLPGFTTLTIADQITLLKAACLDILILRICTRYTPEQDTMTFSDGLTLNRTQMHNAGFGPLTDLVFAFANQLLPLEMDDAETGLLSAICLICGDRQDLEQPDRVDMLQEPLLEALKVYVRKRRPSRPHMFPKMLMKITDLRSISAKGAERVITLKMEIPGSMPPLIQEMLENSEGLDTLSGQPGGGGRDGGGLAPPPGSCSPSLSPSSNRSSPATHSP
T2 sequence (P19793 whole entry): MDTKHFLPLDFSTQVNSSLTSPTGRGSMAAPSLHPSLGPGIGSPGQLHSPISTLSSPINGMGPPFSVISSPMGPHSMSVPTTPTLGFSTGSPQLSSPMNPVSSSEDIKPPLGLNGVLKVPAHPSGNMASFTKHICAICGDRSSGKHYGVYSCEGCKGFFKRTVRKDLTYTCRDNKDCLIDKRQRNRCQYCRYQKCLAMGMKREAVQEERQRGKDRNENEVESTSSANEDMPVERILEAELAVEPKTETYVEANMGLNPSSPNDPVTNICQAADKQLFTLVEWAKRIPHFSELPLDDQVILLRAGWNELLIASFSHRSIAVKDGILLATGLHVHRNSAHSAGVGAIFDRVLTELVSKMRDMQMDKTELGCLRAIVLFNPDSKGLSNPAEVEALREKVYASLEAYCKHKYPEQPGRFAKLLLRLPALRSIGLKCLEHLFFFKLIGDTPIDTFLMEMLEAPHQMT

[4] = target: T3, Retinoic acid receptor RXR-alpha/Retinoic acid receptor beta (Homo sapiens, UniProt P10826); assay: Displacement of [3H]-TTNPB from RARbeta/RXRalpha (unknown origin) expressed in baculovirus expression system by scintillation proximity assay
T3 sequence (P10826 whole entry): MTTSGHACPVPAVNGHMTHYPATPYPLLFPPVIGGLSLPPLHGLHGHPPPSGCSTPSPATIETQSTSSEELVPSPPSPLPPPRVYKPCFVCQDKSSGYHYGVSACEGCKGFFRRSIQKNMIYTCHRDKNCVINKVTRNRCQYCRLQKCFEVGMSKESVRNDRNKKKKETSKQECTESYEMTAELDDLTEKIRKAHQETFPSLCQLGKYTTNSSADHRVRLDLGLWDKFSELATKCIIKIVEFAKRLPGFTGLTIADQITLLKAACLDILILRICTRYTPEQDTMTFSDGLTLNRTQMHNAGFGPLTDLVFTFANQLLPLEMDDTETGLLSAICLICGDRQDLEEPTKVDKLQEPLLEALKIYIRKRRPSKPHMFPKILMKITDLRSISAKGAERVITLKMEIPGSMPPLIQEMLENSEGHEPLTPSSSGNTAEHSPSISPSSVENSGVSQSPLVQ
T3 sequence (P19793 whole entry): T2 sequence (P19793 whole entry)

[5] = target: T4, Retinoic acid receptor RXR-alpha/gamma (Homo sapiens, UniProt P13631+P19793); assay: Displacement of [3H]-TTNPB from RARgamma/RXRalpha (unknown origin) expressed in baculovirus expression system by scintillation proximity assay
T4 sequence (P13631 whole entry): T1 sequence (whole entry)
T4 sequence (P19793 whole entry): T2 sequence (P19793 whole entry)

[6] = Selectivity index, ratio of Ki for RARalpha/RXRalpha (unknown origin) to Ki for RARgamma/RXRalpha (unknown origin) expressed in baculovirus expression system; parameters: species or system Homo sapiens
Homo sapiens = species on record: Homo sapiens; assay: Selectivity index, ratio of Ki for RARbeta/RXRalpha (unknown origin) to Ki for RARgamma/RXRalpha (unknown origin) expressed in baculovirus expression system
[7] = Solubility of the compound in simulated intestinal fluid; type: ADME
[8] = target: T5, Retinoic acid receptor alpha (Homo sapiens, UniProt P10276); assay: Antagonist activity at RARalpha-LBD (unknown origin) expressed in HEK-293 cells assessed as inhibition of ATRA induced Gal4/luciferase gene expression after 24 hrs; type: cell-based, HEK293
T5 sequence (P10276 whole entry): T2 sequence (P10276 whole entry)

[9] = target: T6, Retinoic acid receptor beta (Homo sapiens) (UniProt P10826); assay: Antagonist activity at RARbeta-LBD (unknown origin) expressed in HEK-293 cells assessed as inhibition of ATRA induced Gal4/luciferase gene expression after 24 hrs; type: cell-based; conditions: HEK293
T6 sequence (whole entry): T3 sequence (P10826 whole entry)

[10] = Oral bioavailability in rat at 10 mg/kg measured up to 14 days; type: ADME, organism-based; conditions: in vivo
Rattus norvegicus [11] = assay: Analgesic activity in MIA-induced osteoarthritis-like joint pain rat model assessed as reduction in differential weight bearing between contralateral and ipsilateral limbs administered on day 9 post MIA challenge as single oral dose; type: functional; conditions: 216 h
How it was run: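 Rats received a single intraarticular injection of mono-iodoacetate into one hind limb joint. Joint pain read as differential weight bearing between contralateral and ipsilateral limbs. Compound given as a single oral dose on the day of testing. ED50 derived from the dose-response.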

[12] = AUC in rat at 0.72 mg/kg, po administered for 14 days; type: ADME, organism-based; conditions: in vivo
[13] = AUC in rat at 10 mg/kg, po administered for 14 days; type: ADME, organism-based; conditions: in vivo
[14] = AUC in rat at 30 mg/kg, po administered for 14 days; type: ADME, organism-based; conditions: in vivo
Rattus norvegicus [15] = assay: Toxicity in rat assessed as testicular degeneration at 10 mg/kg, po administered for 14 days; type: organism-based; conditions: in vivo, 336 h
Rattus norvegicus [16] = assay: Toxicity in rat assessed as testicular degeneration at 30 mg/kg, po administered for 14 days; type: organism-based; conditions: in vivo, 336 h

Compound	Kb [1] [nM]	Imax [2] [%]	Ki [3] [nM]	Ki [4] [nM]	Ki [5] [nM]	Ratio Ki [6]	Ratio Ki (Homo sapiens)	solubility ([7]; simulated intestinal fluid, read-out: solubility) [mg/mL]	Kb [8] [nM]	Kb [9] [nM]	bioavailability [10] [%]	ED50 (Rattus norvegicus [11]) [mg/kg]	AUC at 336 h [12] [µg·h/mL]	AUC at 336 h [13] [µg·h/mL]	AUC at 336 h [14] [µg·h/mL]	Activity (Rattus norvegicus [15])	Activity (Rattus norvegicus [16])	solubility ([7]; simulated gi fluid) [mg/mL]
CN(C)C(=O)c1ccc(-n2nc(-c3ccc(C(=O)O)cc3)cc2-c2cc(C(C)(C)C)cc(C(C)(C)C)c2)cc1	21.3	> 100	> 1700	> 2980	2.2	>766	> 1340											
CN(C)S(=O)(=O)c1ccc(-n2nc(-c3ccc(C(=O)O)cc3)cc2-c2cc(C(C)(C)C)cc(C(C)(C)C)c2)cc1	11.1	> 100	> 1700	> 2980	4.1	>414	> 725											
CC(C)(C)c1cccc(-c2cc(-c3ccc(C(=O)O)cc3)nn2-c2ccc(S(C)(=O)=O)cc2)c1			1.8	4.3	1.1	1.6												
CC(C)c1cc(-c2cc(-c3ccc(C(=O)O)cc3)nn2-c2ccc(S(C)(=O)=O)cc2)cc(C(C)(C)C)c1			87	131	1.6	54												
CC(C)(C)c1cc(-c2cc(-c3ccc(C(=O)O)cc3)nn2-c2ccc(C(=O)N3CCOCC3)cc2)cc(C(C)(C)C)c1	7.2	> 100	> 1700	> 2980	2.3	>752	> 1320											
CC1(C)CCC(C)(C)c2cc(-c3cc(-c4ccc(C(=O)O)cc4)nn3-c3ccc(S(C)(=O)=O)cc3)ccc21	2.2	> 100	2.8	5.2	0.27	10	10											
CN1CCN(C(=O)c2ccc(-n3nc(-c4ccc(C(=O)O)cc4)cc3-c3cc(C(C)(C)C)cc(C(C)(C)C)c3)cc2)CC1	7.1	> 100	> 1700	> 2980	1.1	>1560	> 2730	> 1	> 4440	1510	26	0.724	0.154	9.1	36.8	Non-toxic	Toxic	
Cc1cc(-c2cc(-c3ccc(C(=O)O)cc3)nn2-c2ccc(S(C)(=O)=O)cc2)cc(C(C)(C)C)c1			6.2	10	1.1	5.6												
CC(C)(C)c1cc(-c2cc(-c3ccc(C(=O)O)cc3)nn2-c2ccc(C(N)=O)cc2)cc(C(C)(C)C)c1	14.7	79	> 1700	> 2980	1.4	>1259	> 2210											
CC(C)(C)c1cc(-c2cc(-c3ccc(C(=O)O)cc3)nn2-c2ccc(S(C)(=O)=O)cc2)cc(C(C)(C)C)c1	13.5	> 100	461	995	4.4	106	228											< 0.0001
CC1(C)CC=C(c2ccccc2)c2cc(/C=C/c3ccc(C(=O)O)cc3)ccc21	18.5	> 100	7.7		17.3													
